Results as given in ChEMBL document CHEMBL3046297, “Molecular design of antifungal agents” (J Agric Food Chem, 2002).
≈ marks a conversion by molar mass, not a printed value. Calls of active or inactive are those of the source. The rule behind the calls is not given here.

Experiments:
[1] = tested on: Radical scavenging activity; experiment: Antioxidant activity assessed as DPPH free radical scavenging activity after 20 min; type: functional
Procedure, shortened: (§1)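 DPPH scavenging. The mix held 100 mM acetate buffer pH 5.5, ethanol, ethanolic DPPH and sample. It stood 20 min at room temperature, then absorbance was read at 517 nm. Results are % decrease versus a DPPH control. IC50 was interpolated from concentration-inhibition curves, as the mean of triplicates.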

Saccharomyces cerevisiae [2] = experiment: Antifungal activity against Saccharomyces cerevisiae ATCC 7754 after 48 hr by broth macrodilution method; settings: ATCC 7754, 48 h
Saccharomyces cerevisiae [3] = experiment: microbe, parasite or virus in culture; type: functional; settings: ATCC 7754, 48 h
Saccharomyces cerevisiae [4] = experiment: microbe, parasite or virus in culture; type: functional; settings: ATCC 7754, 48 h; remark: listed apart in the source
Saccharomyces cerevisiae [5] = experiment: microbe, parasite or virus in culture; type: functional; settings: ATCC 7754, 48 h; remark: listed apart in the source
Saccharomyces cerevisiae [6] = experiment: microbe, parasite or virus in culture; type: functional; settings: ATCC 7754, 48 h; remark: listed apart in the source
Saccharomyces cerevisiae [7] = experiment: Drug uptake in Saccharomyces cerevisiae ATCC 7754 at 50 to 100 ug/ml after 5 seconds; type: ADME, organism-based; settings: in vivo, 5 s
Procedure, shortened: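 Adsorption to cells. Yeast grown overnight with shaking in YPD at 30 °C was washed twice in 50 mM MOPS pH 6.0. Compound was mixed with or without cells (10^8 cells/mL) in this buffer at 30 °C and vortexed 5 s. After 2 min centrifugation, supernatant absorbance was read at 272 nm.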

Saccharomyces cerevisiae [8] = experiment: Antifungal activity against Saccharomyces cerevisiae ATCC 7754 at 12.5 to 50 ug/ml after 1 hr by time kill analysis; type: functional, organism-based
Procedure, shortened: (§2)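 Time-kill assay. A 5-h, 30 °C preculture was inoculated into ME broth containing compound, initial 5.8 × 10^5 CFU/mL, then grown at 30 °C without shaking. Samples were taken at selected times over 48 h, serially diluted in sterile saline and plated on YPD agar. Plates were incubated 24 h at 30 °C before counting viable CFU.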

[9] = tested on: Radical scavenging activity; experiment: Antioxidant activity assessed as DPPH free radical scavenging activity up to 800 ug/ml after 20 min; type: functional; procedure, shortened: as §1
Saccharomyces cerevisiae [10] = experiment: Antifungal activity against Saccharomyces cerevisiae ATCC 7754 at MFC to 4 times MFC treated 24 hr after incubation measured up to 30 hr; type: functional, organism-based
Procedure, shortened: (§3)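 Growth-stage kill test. Yeast at 10^5 cells/mL was inoculated into ME broth. Compound at MFC, 2× MFC or 4× MFC was added after 0, 4 or 24 h of incubation, and viable cells were then followed over time.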

Saccharomyces cerevisiae [11] = experiment: Antifungal activity against Saccharomyces cerevisiae ATCC 7754 at 3.13 to 12.5 ug/ml after 1 hr by time kill analysis; type: functional, organism-based; procedure, shortened: as §2
Saccharomyces cerevisiae [12] = experiment: Antifungal activity against Saccharomyces cerevisiae ATCC 7754 at MFC after 2 hr; type: functional, organism-based; procedure, shortened: as §2
Saccharomyces cerevisiae [13] = experiment: Antifungal activity against Saccharomyces cerevisiae ATCC 7754 at MFC to 4 times MFC treated 4 hr after incubation measured up to 30 hr; type: functional, organism-based; procedure, shortened: as §3

Structure (SMILES) | MIC (Saccharomyces cerevisiae [2]) | MFC (Saccharomyces cerevisiae [2]) | other results
CCCCCCCCCOC(=O)c1ccc(OC)c(O)c1 | > 400 µg/mL | > 400 µg/mL | Activity [1]: Active
CCCCCCCCCOC(=O)c1ccc(O)c(OC)c1 | > 400 µg/mL | > 400 µg/mL | Activity [1]: Active
CCCCCCO [1-HEXANOL] | > 1600 µg/mL | > 1600 µg/mL | 
O=C(O)c1cc(O)cc(O)c1 [3,5-DIHYDROXYBENZOIC ACID] | 3200 µg/mL (≈ 20800 µM) | > 3200 µg/mL | 
O=C(O)c1cccc(O)c1 [3-HYDROXYBENZOIC ACID] | 3200 µg/mL (≈ 23200 µM) | > 3200 µg/mL | 
CCCCCCCCCCCCO [DODECANOL] |  | > 1600 µg/mL | 
CCCCCCCCCCCCOC(=O)c1cc(O)c(O)c(O)c1 [DODECYL GALLATE] | > 1600 µg/mL | > 1600 µg/mL | Drug uptake (Saccharomyces cerevisiae [7]): Active
COC(=O)c1cc(O)c(O)c(O)c1 [GALLIC ACID METHYL ESTER] | > 3200 µg/mL |  | 
O=C(O)c1cc(O)c(O)c(O)c1 [GALLIC ACID] | > 3200 µg/mL |  | 
CCCCCCOC(=O)c1cc(O)cc(O)c1 [HEXYL 3,5-DIHYDROXYBENZOATE] | > 800 µg/mL |  | Activity [9]: inactive
CCCCCCOC(=O)c1ccc(O)cc1 [HEXYL 4-HYDROXYBENZOATE] | > 800 µg/mL |  | Activity [9]: inactive
CCCCCCCCCOC(=O)c1cc(O)cc(O)c1 [NONYL 3,5-DIHYDROXYBENZOATE] | > 400 µg/mL | > 400 µg/mL | Activity [1]: inactive
CCCCCCCCCOC(=O)c1cccc(O)c1 [NONYL 3-HYDROXYBENZOATE] | > 400 µg/mL | > 400 µg/mL | Activity [1]: inactive
CCCCCCCCCOC(=O)c1ccc(O)cc1 [NONYL 4-HYDROXYBENZOATE] | > 400 µg/mL |  | Activity [1]: inactive
CCCCCCCCCOC(=O)c1ccccc1 [NONYL BENZOATE] | > 400 µg/mL |  | Activity [1]: inactive
CCCOC(=O)c1cc(O)c(O)c(O)c1 [PROPYL GALLATE] | 3200 µg/mL (≈ 15100 µM) | > 3200 µg/mL | 
O=C(O)c1ccc(O)c(O)c1 [PROTOCATECHUIC ACID] | 3200 µg/mL (≈ 20800 µM) | > 3200 µg/mL | 
C/C=C/C=C/C(=O)O [SORBIC ACID] |  |  | MFC (Saccharomyces cerevisiae [3]): 3200 µg/mL (≈ 28500 µM); MIC (Saccharomyces cerevisiae [3]): 800 µg/mL (≈ 7130 µM); MIC (Saccharomyces cerevisiae [4]): > 1600 µg/mL; MIC (Saccharomyces cerevisiae [5]): > 1600 µg/mL; MFC (Saccharomyces cerevisiae [6]): 1600 µg/mL (≈ 14300 µM); MIC (Saccharomyces cerevisiae [6]): 400 µg/mL (≈ 3570 µM)
CCCCCCCCCCCCCO [TRIDECAN-1-OL] | > 1600 µg/mL |  | 
CCCCCCCCCCCOC(=O)c1cc(O)c(O)c(O)c1 [UNDECYL GALLATE] | > 1600 µg/mL | > 1600 µg/mL | 

Continued by falling MIC (Saccharomyces cerevisiae [2]), values first:

MIC (Saccharomyces cerevisiae [2]) | Structure (SMILES) | MFC (Saccharomyces cerevisiae [2]) | other results
1600 µg/mL (≈ 11600 µM) | O=C(O)c1ccc(O)cc1 [PARABEN] | > 3200 µg/mL | 
800 µg/mL (≈ 6880 µM) | CCCCCCCO [1-HEPTANOL] | > 1600 µg/mL | 
800 µg/mL (≈ 6550 µM) | O=C(O)c1ccccc1 [BENZOIC ACID] | 1600 µg/mL (≈ 13100 µM) | MFC (Saccharomyces cerevisiae [3]): 1600 µg/mL (≈ 13100 µM); MIC (Saccharomyces cerevisiae [3]): 800 µg/mL (≈ 6550 µM); MIC (Saccharomyces cerevisiae [4]): > 1600 µg/mL; MIC (Saccharomyces cerevisiae [5]): > 1600 µg/mL; MFC (Saccharomyces cerevisiae [6]): 1600 µg/mL (≈ 13100 µM); MIC (Saccharomyces cerevisiae [6]): 800 µg/mL (≈ 6550 µM)
400 µg/mL (≈ 1680 µM) | CCCCCCOC(=O)c1ccc(O)c(O)c1 [HEXYL 3,4-DIHYDROXYBENZOATE] | 400 µg/mL (≈ 1680 µM) | 
400 µg/mL (≈ 1570 µM) | CCCCCCOC(=O)c1cc(O)c(O)c(O)c1 [HEXYL GALLATE] | 400 µg/mL (≈ 1570 µM) | 
200 µg/mL (≈ 1540 µM) | CCCCCCCCO [OCTANOL] | 800 µg/mL (≈ 6140 µM) | 
100 µg/mL (≈ 373 µM) | CCCCCCCOC(=O)c1cc(O)c(O)c(O)c1 [HEPTYL GALLATE] | 100 µg/mL (≈ 373 µM) | 
100 µg/mL (≈ 693 µM) | CCCCCCCCCO [NONANOL] | 200 µg/mL (≈ 1390 µM) | 
50 µg/mL (≈ 163 µM) | O=C(OC1CCC2CCCCC2C1)c1cc(O)c(O)c(O)c1 (configuration not stated) [DECAHYDRO-2-NAPHTHYL GALLATE] | 50 µg/mL (≈ 163 µM) | 
50 µg/mL (≈ 316 µM) | CCCCCCCCCCO [DECANOL] | 50 µg/mL (≈ 316 µM) | 
50 µg/mL (≈ 163 µM) | CC(C)=CCC/C(C)=C/COC(=O)c1cc(O)c(O)c(O)c1 [Geranyl gallate] | 50 µg/mL (≈ 163 µM) | Activity (Saccharomyces cerevisiae [8]): Active
25 µg/mL (≈ 145 µM) | CCCCCCCCCCCO [UNDECANOL] | 25 µg/mL (≈ 145 µM) | 
12.5 µg/mL (≈ 40.3 µM) | CCCCCCCCCCOC(=O)c1cc(O)c(O)c(O)c1 [DECYL GALLATE] | 25 µg/mL (≈ 80.5 µM) | 
6.25 µg/mL (≈ 22.3 µM) | CCCCCCCCCOC(=O)c1ccc(O)c(O)c1 [NONYL 3,4-DIHYDROXYBENZOATE] | 12.5 µg/mL (≈ 44.6 µM) | Activity [1]: Active
6.25 µg/mL (≈ 21.1 µM) | CCCCCCCCCOC(=O)c1cc(O)c(O)c(O)c1 [NONYL GALLATE] | 12.5 µg/mL (≈ 42.2 µM) | MFC (Saccharomyces cerevisiae [3]): 12.5 µg/mL (≈ 42.2 µM); MIC (Saccharomyces cerevisiae [3]): 6.25 µg/mL (≈ 21.1 µM); MFC (Saccharomyces cerevisiae [4]): 50 µg/mL (≈ 169 µM); MIC (Saccharomyces cerevisiae [4]): 25 µg/mL (≈ 84.4 µM); Activity [1]: Active; Activity (Saccharomyces cerevisiae [10]): Active; Activity (Saccharomyces cerevisiae [11]): Active; Activity (Saccharomyces cerevisiae [12]): Active; MFC (Saccharomyces cerevisiae [5]): 25 µg/mL (≈ 84.4 µM); MIC (Saccharomyces cerevisiae [5]): 12.5 µg/mL (≈ 42.2 µM); MFC (Saccharomyces cerevisiae [6]): 12.5 µg/mL (≈ 42.2 µM); MIC (Saccharomyces cerevisiae [6]): 6.25 µg/mL (≈ 21.1 µM); Drug uptake (Saccharomyces cerevisiae [7]): Active; Activity (Saccharomyces cerevisiae [13]): Active
